The results in this text go back to ChEMBL document CHEMBL4152197, “Proteolysis Targeting Chimeras (PROTACs) of Anaplastic Lymphoma Kinase (ALK)” (Eur J Med Chem, 2018).

The subject of data set [1] is SU-DHL-1. The experiment in a line: Toxicity against human SU-DHL1 cells assessed as cell death over 100 nM after 3 days by luminescence-based CellTiter-Glo assay. As to conditions: su-dhl-1, 72 h. On the technique in general: ATP-based viability assays read luminescence as a measure of living cells.
Data set [2] deals with T1, ALK tyrosine kinase receptor (Homo sapiens, UniProt Q9UM73). Description: Binding affinity to wild-type human partial length ALK (I1088 to E1409 residues) expressed in mammalian expression system by KINOMEscan assay.
For data set [3], the system named is SU-DHL-1. Description: Growth inhibition of human SU-DHL1 cells after 3 days by luminescence-based CellTiter-Glo assay. It counts as functional, cell-based.
The subject of a further data set is NCI-H2228. The experiment in a line: Growth inhibition of human NCI-H2228 cells after 3 days by luminescence-based CellTiter-Glo assay. The format is functional, cell-based. As to conditions: for IC50: NCI-H2228, 72 h.
Data set [4] addresses T1, ALK tyrosine kinase receptor. Description: Inhibition of ALK autophosphorylation at Y1507 residue in human SU-DHL1 cells after 16 hrs by Western blot analysis. The format is cell-based. The method, boiled down:
(§1)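 SU-DHL-1 or NCI-H2228 cells, grown in RPMI-1640 with 10% FBS at 37 °C under 5% CO₂, were exposed to DMSO or serial dilutions of compound (up to 100 nM) for 16 h. Cells were lysed in Laemmli buffer and run on SDS-PAGE/PVDF immunoblots probed for ALK, p-ALK Y1507, STAT3, p-STAT3 Y705 and GAPDH. Band levels were normalized to GAPDH. DC50 was taken from a variable-slope fit, triplicate independent experiments, mean ± SEM.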
On the technique in general: In western blotting, separated proteins are transferred to a membrane and probed.

Data set [5] shares this target. Description: Inhibition of ALK autophosphorylation at Y1507 residue in human NCI-H2228 cells after 16 hrs by Western blot analysis. It counts as cell-based. The method, boiled down: as §1
The target in data set [6] is T2, Protein cereblon/ALK tyrosine kinase receptor/Echinoderm microtubule-associated protein-like 4 (Homo sapiens) (UniProt Q9UM73+Q9HC35+Q96SW2). Description: Induction of CRL4/CRBN ubiquitin ligase-mediated EML4-ALK fusion protein degradation in human NCI-H2228 cells assessed as reduction in STAT3 phosphorylation at Y705 residue after 16 hrs by Western blot analysis. The format is cell-based. The method, boiled down: as §1

In data set [7] the target is T3, Protein cereblon/ALK tyrosine kinase receptor/Nucleophosmin (Homo sapiens) (UniProt Q9UM73+P06748+Q96SW2). The experiment in a line: Induction of CRL4/CRBN ubiquitin ligase-mediated NPM-ALK fusion protein degradation in human SU-DHL1 cells assessed as reduction in NPM-ALK fusion protein levels at 100 nM after 16 hrs by Western blot analysis. On the set-up: scale not given: the % may be the effect or the level left. It counts as cell-based. The method, boiled down: as §1

The target in data set [8] is T1, ALK tyrosine kinase receptor. The experiment in a line: Inhibition of ALK autophosphorylation at Y1507 residue in human SU-DHL1 cells at 100 nM after 16 hrs by Western blot analysis. It counts as cell-based. The procedure, abridged: as §1
Data set [9] shares this target. The experiment in a line: Inhibition of ALK in human SU-DHL1 cells assessed as reduction in STAT3 phosphorylation at Y705 residue at 100 nM after 16 hrs by Western blot analysis. The format is cell-based. The procedure, abridged: as §1
Data set [10] addresses T2, Protein cereblon/ALK tyrosine kinase receptor/Echinoderm microtubule-associated protein-like 4 (Homo sapiens). The experiment in a line: Induction of CRL4/CRBN ubiquitin ligase-mediated EML4-ALK fusion protein degradation in human NCI-H2228 cells assessed as reduction in EML4-ALK fusion protein levels at 60 nM after 8 to 24 hrs hrs by Western blot analysis. It counts as cell-based. The method, boiled down:
(§2)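 Time course by immunoblot. SU-DHL-1 (30 nM) or NCI-H2228 (60 nM) cells in RPMI-1640 with 10% FBS were held at a fixed degrader concentration and harvested over time up to 24 h. Lysates in Laemmli buffer were blotted for ALK fusion protein, p-ALK Y1507 and p-STAT3 Y705, with GAPDH as the loading reference.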

The target is the same in data set [11]. Description: Induction of CRL4/CRBN ubiquitin ligase-mediated EML4-ALK fusion protein degradation assessed as inhibition of ALK autophosphorylation at Y1507 residue in human NCI-H2228 cells at 60 nM after 8 to 24 hrs by Western blot analysis. The format is cell-based. The procedure, abridged:
as §2

For data set [12], the target named is T3, Protein cereblon/ALK tyrosine kinase receptor/Nucleophosmin (Homo sapiens). Description: Induction of CRL4/CRBN ubiquitin ligase-mediated NPM-ALK fusion protein degradation in human SU-DHL1 cells pretreated with MLN4924 for 2 hrs followed by compound addition at 100 nM and measured after 6 hrs by Western blot analysis. The format is cell-based.
For data set [13] the target is unchanged. Description: Induction of CRL4/CRBN ubiquitin ligase-mediated NPM-ALK fusion protein degradation in human SU-DHL1 cells pretreated with MG-132 for 2 hrs followed by compound addition at 100 nM and measured after 6 hrs by Western blot analysis. The format is cell-based.
Data set [14] has the same target. The experiment in a line: Induction of CRL4/CRBN ubiquitin ligase-mediated NPM-ALK fusion protein degradation in human SU-DHL1 cells pretreated with pomalidomide for 2 hrs followed by compound addition at 100 nM and measured after 6 hrs by Western blot analysis. It counts as cell-based.
Data set [15] deals with T1, ALK tyrosine kinase receptor. Description: Inhibition of ALK autophosphorylation at Y1507 residue in human SU-DHL1 cells pretreated with MG-132 for 2 hrs followed by compound addition at 100 nM and measured after 6 hrs by Western blot analysis. The format is cell-based.
The target is the same in data set [16]. The experiment in a line: Inhibition of ALK autophosphorylation at Y1507 residue in human SU-DHL1 cells pretreated with MLN4924 for 2 hrs followed by compound addition at 100 nM and measured after 6 hrs by Western blot analysis. It counts as cell-based.
Data set [17] has the same target. Description: Inhibition of ALK autophosphorylation at Y1507 residue in human SU-DHL1 cells pretreated with pomalidomide for 2 hrs followed by compound addition at 100 nM and measured after 6 hrs by Western blot analysis. It counts as cell-based.
The target of data set [18] is T3, Protein cereblon/ALK tyrosine kinase receptor/Nucleophosmin (Homo sapiens). The experiment in a line: Induction of CRL4/CRBN ubiquitin ligase-mediated NPM-ALK fusion protein degradation in human SU-DHL1 cells pretreated with ceritinib for 2 hrs followed by compound addition at 100 nM and measured after 6 hrs by Western blot analysis. It counts as cell-based.
Data set [19] has the same target. Description: Induction of CRL4/CRBN ubiquitin ligase-mediated NPM-ALK fusion protein degradation in human SU-DHL1 cells pretreated at 100 nM for 2 hrs followed by compound washout and measured after 8 hrs by Western blot analysis. The format is cell-based. The procedure, abridged:
(§3)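 Washout in SU-DHL-1 cells: DMSO or 100 nM compound for 2 h, then a PBS wash and incubation in fresh medium for the indicated times. Lysates were immunoblotted for NPM-ALK, p-ALK Y1507 and p-STAT3 Y705, with GAPDH as the reference.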

Data set [20] has the same target. The experiment in a line: Induction of CRL4/CRBN ubiquitin ligase-mediated NPM-ALK fusion protein degradation in human SU-DHL1 cells assessed as inhibition of ALK autophosphorylation at Y1507 residue pretreated at 100 nM for 2 hrs followed by compound washout and measured after 8 hrs by Western blot analysis. The format is cell-based. The method, boiled down: as §3

Data set [21] shares this target. The experiment in a line: Induction of CRL4/CRBN ubiquitin ligase-mediated NPM-ALK fusion protein degradation in human SU-DHL1 cells assessed as reduction in STAT3 phosphorylation at Y705 residue pretreated at 100 nM for 2 hrs followed by compound washout and measured after 8 hrs by Western blot analysis. It counts as cell-based. The method, boiled down:
as §3

The subject of a further data set is Mus musculus. Description: Toxicity in Swiss Albino mouse assessed as drug tolerability at 50 mg/kg, ip. The format is organism-based. As to conditions: in vivo. The procedure, abridged:
(§4)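 Male Swiss Albino mice received a single 50 mg/kg intraperitoneal dose, with clinical signs monitored. Plasma was sampled at 30 min, 1, 2, 4, 8 and 12 h post dose. Values are the average of 3 animals ± SD.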

Data set [22] is described as follows: Plasma concentration in Swiss Albino mouse at 50 mg/kg, ip after 2 hrs. It counts as ADME, organism-based. The procedure, abridged:
as §4

A short description of data set [23]: Plasma concentration in Swiss Albino mouse at 50 mg/kg, ip after 12 hrs. The format is ADME, organism-based. The method, boiled down:
as §4

The target of data set [24] is T2, Protein cereblon/ALK tyrosine kinase receptor/Echinoderm microtubule-associated protein-like 4 (Homo sapiens). The experiment in a line: Induction of CRL4/CRBN ubiquitin ligase-mediated EML4-ALK fusion protein degradation in human NCI-H2228 cells assessed as reduction in STAT3 phosphorylation at Y705 residue at 60 nM after 8 to 24 hrs by Western blot analysis. It counts as cell-based. The method, boiled down:
as §2

Molecules are shown by their SMILES. Calls of active or inactive are those of the source. The rule behind the calls is not given here. Bounds are passed on as bounds.

As usually defined, the Kd is the concentration at which binding is half-saturated. In general, inhibition refers to the share of the control response that was lost under treatment. What is called IC50 is the concentration needed to halve the response being measured.

`Cc1cc(Nc2ncc(Cl)c(Nc3ccccc3S(=O)(=O)C(C)C)n2)c(OC(C)C)cc1C1CCNCC1` [CERITINIB]: the Activity entry with SU-DHL-1 [1] is listed as “Toxic”.

As to `Cc1cc(Nc2ncc(Cl)c(Nc3ccccc3S(=O)(=O)C(C)C)n2)c(OC(C)C)cc1C1CCN(CC(=O)NCCNc2cccc3c2C(=O)N(C2CCC(=O)N(C)C2=O)C3=O)CC1` (configuration not stated), in [2], the Kd was 78 nM. For the same molecule, the “growth inhibition (GI)” value in the data set with SU-DHL-1 [3] and in the data set with NCI-H2228 was “inactive” each time.

As for `Cc1cc(Nc2ncc(Cl)c(Nc3ccccc3S(=O)(=O)C(C)C)n2)c(OC(C)C)cc1C1CCN(CC(=O)NCCNc2cccc3c2C(=O)N(C2CCC(=O)NC2=O)C3=O)CC1` (configuration not stated), the inhibition entry in data set [4] was “Dose-dependent effect”; in data set [5] it was “Dose-dependent effect”; in data set [8], over 90%; in data set [9], over 90%. The Activity result in [6] was “Dose-dependent effect”; in [7], over 90%; in the data set with SU-DHL-1 [1] it was “Toxic”; with Mus musculus, “Non-Toxic”. Further, the result in [10], in data set [11], in [18] and in data set [24] was Active. Moreover, the outcome in [12], in data set [13], in data set [14], in data set [19], in data set [20] and in [21] was inactive. The inhibition result in data set [15], in data set [16] and in data set [17] was “Active” each time. The IC50 in the data set with NCI-H2228 was determined as 33 nM. The same molecule returned a concentration at 2 h in data set [22] of 3000 nM. The molecule further came in with a concentration at 12 h in data set [23] of 340 nM.

Molecule `Cc1cc(Nc2ncc(Cl)c(Nc3ccccc3S(=O)(=O)C(C)C)n2)c(OC(C)C)cc1C1CCN(CC(=O)NCCOCCOCCOCCOCCOCCNc2cccc3c2C(=O)N(C2CCC(=O)N(C)C2=O)C3=O)CC1` (configuration not stated) came in with a Kd in data set [2] of 54 nM. Also, the “growth inhibition (GI)” value in the data set with SU-DHL-1 [3] and in the data set on NCI-H2228 was “inactive” in each case.

For the molecule `Cc1cc(Nc2ncc(Cl)c(Nc3ccccc3S(=O)(=O)C(C)C)n2)c(OC(C)C)cc1C1CCN(CC(=O)NCCOCCOCCOCCOCCOCCNc2cccc3c2C(=O)N(C2CCC(=O)NC2=O)C3=O)CC1` (configuration not stated), the inhibition result was “Dose-dependent effect” in data set [4], “Dose-dependent effect” in data set [5], over 90% in [8] and over 90% in [9]. In addition, the figures for the Activity entry (in [6]; in data set [7]; with SU-DHL-1 [1]) were “Dose-dependent effect”, over 90% and “Toxic”, respectively. Further, the outcome in data set [10], in data set [11], in [18] and in data set [24] was Active. Also, the result in [12], in data set [13], in data set [14], in data set [19], in [20] and in data set [21] was inactive. The inhibition result in [15], in [16] and in [17] was “Active” throughout. The IC50 in the data set on NCI-H2228 is 46 nM.
